{
  "source": "ChEMBL document CHEMBL3751676",
  "about": "“Combating P-glycoprotein-mediated multidrug resistance with 10-O-phenyl dihydroartemisinin ethers in MCF-7 cells” (Eur J Med Chem, 2016)",
  "key": {"MCF7": {"tested_on": "MCF7", "assay": "Antiproliferative activity against human MCF7 cells after 96 hrs by MTT assay", "type": "functional", "details": "MCF7, 96 h", "summary_of_the_method": "(§1)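 MTT: cells seeded at 1.5-4.0 × 10^4 cells/mL and incubated overnight at 37 C, then exposed to 5-9 concentrations (DMSO stocks diluted in growth medium; final DMSO ≤0.5%) for 96 h. MTT added at 0.5 mg/mL for a further 4 h at 37 C and the formazan dissolved. Inhibition calculated relative to control; GI50 estimated by curve fitting; 3-5 repeats, mean ± SD.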"}, "[1]": {"assay": "Antiproliferative activity against human MCF7/ADR cells after 96 hrs by MTT assay", "type": "functional", "details": "NCI/ADR-RES", "summary_of_the_method": "as §1"}, "NCI/ADR-RES": {"tested_on": "NCI/ADR-RES", "assay": "Selectivity index, ratio of GI50 for human MCF7 cells to GI50 for human MCF7/ADR cells", "type": "functional"}, "MDR1 (ABCB1) [2]": {"molecular_target": "T1, MDR1 (ABCB1) (Homo sapiens, UniProt P08183)", "T1 sequence (P08183 whole entry)": "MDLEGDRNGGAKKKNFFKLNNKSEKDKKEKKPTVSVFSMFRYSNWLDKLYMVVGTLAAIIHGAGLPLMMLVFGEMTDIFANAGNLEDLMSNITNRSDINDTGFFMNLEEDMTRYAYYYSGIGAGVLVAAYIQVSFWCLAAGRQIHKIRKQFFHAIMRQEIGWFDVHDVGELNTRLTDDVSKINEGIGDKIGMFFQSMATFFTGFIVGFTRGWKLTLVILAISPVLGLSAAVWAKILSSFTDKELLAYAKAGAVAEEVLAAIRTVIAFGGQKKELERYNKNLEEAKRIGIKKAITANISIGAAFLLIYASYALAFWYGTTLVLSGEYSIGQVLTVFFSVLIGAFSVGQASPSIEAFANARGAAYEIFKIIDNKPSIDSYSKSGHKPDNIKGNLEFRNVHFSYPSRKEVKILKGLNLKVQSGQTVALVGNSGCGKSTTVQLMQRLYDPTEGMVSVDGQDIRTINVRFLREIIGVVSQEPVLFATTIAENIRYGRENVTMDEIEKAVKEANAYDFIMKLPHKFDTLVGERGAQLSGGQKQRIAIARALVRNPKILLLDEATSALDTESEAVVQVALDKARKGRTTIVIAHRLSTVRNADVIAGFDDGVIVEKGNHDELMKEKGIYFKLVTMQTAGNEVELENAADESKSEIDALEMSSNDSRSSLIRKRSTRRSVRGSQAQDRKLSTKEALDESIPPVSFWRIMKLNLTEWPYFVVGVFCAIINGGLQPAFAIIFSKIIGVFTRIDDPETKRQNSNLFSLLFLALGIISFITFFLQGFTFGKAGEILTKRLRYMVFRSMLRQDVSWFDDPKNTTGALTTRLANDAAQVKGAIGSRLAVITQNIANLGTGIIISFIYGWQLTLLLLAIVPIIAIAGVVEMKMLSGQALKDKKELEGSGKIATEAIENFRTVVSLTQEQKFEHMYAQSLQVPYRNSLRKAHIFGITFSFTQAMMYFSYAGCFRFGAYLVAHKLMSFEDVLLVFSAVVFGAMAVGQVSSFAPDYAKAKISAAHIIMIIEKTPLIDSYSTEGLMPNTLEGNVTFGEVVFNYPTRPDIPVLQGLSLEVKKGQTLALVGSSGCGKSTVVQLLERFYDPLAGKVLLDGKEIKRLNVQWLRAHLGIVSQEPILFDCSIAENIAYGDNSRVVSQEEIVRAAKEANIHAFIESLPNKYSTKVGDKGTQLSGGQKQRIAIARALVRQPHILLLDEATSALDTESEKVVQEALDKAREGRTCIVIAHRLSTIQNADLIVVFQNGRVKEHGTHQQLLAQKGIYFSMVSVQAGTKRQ", "assay": "Activity at MDR1 (unknown origin) expressed in MDCK cells assessed as permeability across apical to basolateral after 90 mins by LC-MS/MS analysis", "type": "ADME, cell-based"}, "MDR1 (ABCB1) [3]": {"molecular_target": "T1, MDR1 (ABCB1)", "assay": "Activity at MDR1 (unknown origin) expressed in MDCK cells assessed as permeability across basolateral to apical after 90 mins by LC-MS/MS analysis", "type": "ADME, cell-based"}, "[4]": {"assay": "Permeability across apical to basolateral side in MDCK cells after 90 mins by LC-MS/MS analysis", "type": "ADME, cell-based, Canis lupus familiaris", "details": "dog", "summary_of_the_method": "(§2)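 Wild-type MDCK cells on Transwell filters. Transport was run in HBSS pH 7.4 at 37 °C in A-B and B-A directions, and plates were separated after 90 min incubation. Efflux ratio is Papp(B-A)/Papp(A-B). Papp is reported as \"<\" when receiver concentrations were below the quantitation limit.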"}, "[5]": {"assay": "Permeability across basolateral to apical side in MDCK cells after 90 mins by LC-MS/MS analysis", "type": "ADME, cell-based, Canis lupus familiaris", "details": "dog", "summary_of_the_method": "as §2"}, "MDR1 (ABCB1) [6]": {"molecular_target": "T1, MDR1 (ABCB1)", "assay": "Activity at MDR1 (unknown origin) expressed in MDCK cells assessed as efflux ratio of permeability across basolateral to apical side over apical to basolateral side", "type": "ADME, cell-based"}, "[7]": {"assay": "Efflux ratio of permeability across basolateral to apical side over apical to basolateral side in MDCK cells", "type": "ADME, cell-based, Canis lupus familiaris", "details": "dog", "summary_of_the_method": "as §2"}},
  "data": [
    {"smiles": "C[C@H]1[C@@H](Oc2ccc(CN3CCN(c4ccccc4)CC3)cc2)O[C@@H]2O[C@@]3(C)CC[C@H]4[C@H](C)CC[C@@H]1[C@@]24OO3", "values": [
      {"measurement": "GI50", "setting": "MCF7", "result": 240, "unit": "nM"},
      {"measurement": "GI50", "setting": "[1]", "result": 21, "unit": "nM"},
      {"measurement": "RatioGI50", "setting": "NCI/ADR-RES", "result": 11.43}
    ]},
    {"smiles": "C[C@H]1[C@@H](Oc2ccc(CC(=O)N3CCN(c4ccccn4)CC3)cc2)O[C@@H]2O[C@@]3(C)CC[C@H]4[C@H](C)CC[C@@H]1[C@@]24OO3", "values": [
      {"measurement": "GI50", "setting": "MCF7", "result": 960, "unit": "nM"},
      {"measurement": "GI50", "setting": "[1]", "result": 80, "unit": "nM"},
      {"measurement": "RatioGI50", "setting": "NCI/ADR-RES", "result": 12}
    ]},
    {"smiles": "C[C@H]1[C@@H](Oc2ccc(CC(=O)N3CCN(c4ccccc4)CC3)cc2)O[C@@H]2O[C@@]3(C)CC[C@H]4[C@H](C)CC[C@@H]1[C@@]24OO3", "values": [
      {"measurement": "GI50", "setting": "MCF7", "result": 430, "unit": "nM"},
      {"measurement": "GI50", "setting": "[1]", "result": 90, "unit": "nM"},
      {"measurement": "RatioGI50", "setting": "NCI/ADR-RES", "result": 4.78}
    ]},
    {"smiles": "C[C@H]1[C@@H](Oc2ccc(CN3CCN(c4ccccn4)CC3)cc2)O[C@@H]2O[C@@]3(C)CC[C@H]4[C@H](C)CC[C@@H]1[C@@]24OO3", "values": [
      {"measurement": "GI50", "setting": "MCF7", "result": 170, "unit": "nM"},
      {"measurement": "GI50", "setting": "[1]", "result": 55, "unit": "nM"},
      {"measurement": "RatioGI50", "setting": "NCI/ADR-RES", "result": 3.09}
    ]},
    {"smiles": "C[C@H]1[C@@H](O)O[C@@H]2O[C@@]3(C)CC[C@H]4[C@H](C)CC[C@@H]1[C@@]24OO3", "note": "[ARTENIMOL]", "values": [
      {"measurement": "GI50", "setting": "MCF7", "result": 33200, "unit": "nM"},
      {"measurement": "GI50", "setting": "[1]", "result": 3320, "unit": "nM"},
      {"measurement": "RatioGI50", "setting": "NCI/ADR-RES", "result": 10},
      {"measurement": "Papp A→B at 1.5 h", "setting": "MDR1 (ABCB1) [2]", "result": 28, "unit": "×10⁻⁶ cm/s"},
      {"measurement": "Papp B→A at 1.5 h", "setting": "MDR1 (ABCB1) [3]", "result": 24.9, "unit": "×10⁻⁶ cm/s"},
      {"measurement": "Papp A→B at 1.5 h", "setting": "[4]", "result": 31.4, "unit": "×10⁻⁶ cm/s"},
      {"measurement": "Papp B→A at 1.5 h", "setting": "[5]", "result": 25.1, "unit": "×10⁻⁶ cm/s"},
      {"measurement": "efflux ratio", "setting": "MDR1 (ABCB1) [6]", "result": 0.89},
      {"measurement": "efflux ratio", "setting": "[7]", "result": 0.8}
    ]},
    {"smiles": "C[C@H]1[C@@H](Oc2ccc(C(=O)N3CCN(c4ccccc4)CC3)cc2)O[C@@H]2O[C@@]3(C)CC[C@H]4[C@H](C)CC[C@@H]1[C@@]24OO3", "values": [
      {"measurement": "GI50", "setting": "MCF7", "result": 100, "unit": "nM"},
      {"measurement": "GI50", "setting": "[1]", "result": 75, "unit": "nM"},
      {"measurement": "RatioGI50", "setting": "NCI/ADR-RES", "result": 1.33}
    ]},
    {"smiles": "COc1ccccc1N1CCN(Cc2ccc(O[C@H]3O[C@@H]4O[C@@]5(C)CC[C@H]6[C@H](C)CC[C@@H]([C@H]3C)[C@@]46OO5)cc2)CC1", "values": [
      {"measurement": "GI50", "setting": "MCF7", "result": 580, "unit": "nM"},
      {"measurement": "GI50", "setting": "[1]", "result": 150, "unit": "nM"},
      {"measurement": "RatioGI50", "setting": "NCI/ADR-RES", "result": 3.87}
    ]},
    {"smiles": "COc1cccc2c1C(=O)c1c(O)c3c(c(O)c1C2=O)C[C@@](O)(C(=O)CO)C[C@@H]3O[C@H]1C[C@H](N)[C@H](O)[C@H](C)O1.Cl", "note": "[DOXORUBICIN HYDROCHLORIDE]", "values": [
      {"measurement": "GI50", "setting": "MCF7", "result": 54, "unit": "nM"},
      {"measurement": "GI50", "setting": "[1]", "result": 520, "unit": "nM"},
      {"measurement": "RatioGI50", "setting": "NCI/ADR-RES", "result": 0.1}
    ]},
    {"smiles": "COc1ccccc1N1CCN(C(=O)Cc2ccc(O[C@H]3O[C@@H]4O[C@@]5(C)CC[C@H]6[C@H](C)CC[C@@H]([C@H]3C)[C@@]46OO5)cc2)CC1", "values": [
      {"measurement": "GI50", "setting": "MCF7", "result": 470, "unit": "nM"},
      {"measurement": "GI50", "setting": "[1]", "result": 43, "unit": "nM"},
      {"measurement": "RatioGI50", "setting": "NCI/ADR-RES", "result": 10.93}
    ]},
    {"smiles": "C=C[C@H]1C[N@@]2CC[C@H]1C[C@@H]2[C@@H](O)c1ccnc2ccc(OC)cc12", "note": "[QUINIDINE]", "values": [
      {"measurement": "Papp A→B at 1.5 h", "setting": "MDR1 (ABCB1) [2]", "result": 4.37, "unit": "×10⁻⁶ cm/s"},
      {"measurement": "Papp B→A at 1.5 h", "setting": "MDR1 (ABCB1) [3]", "result": 34.1, "unit": "×10⁻⁶ cm/s"},
      {"measurement": "Papp A→B at 1.5 h", "setting": "[4]", "result": 9.98, "unit": "×10⁻⁶ cm/s"},
      {"measurement": "Papp B→A at 1.5 h", "setting": "[5]", "result": 23.4, "unit": "×10⁻⁶ cm/s"},
      {"measurement": "efflux ratio", "setting": "MDR1 (ABCB1) [6]", "result": 7.81},
      {"measurement": "efflux ratio", "setting": "[7]", "result": 2.34}
    ]}
  ]
}
